Reference: ChEMBL document CHEMBL1649383, “Mode of action of epoxyphomalins A and B and characterization of related metabolites from the marine-derived fungus Paraconiothyrium sp” (J Nat Prod, 2010)
Values after ≈ are worked out from the molar mass of the structure shown.

How the values were obtained:
[1] = Cytotoxicity against human BXF 1218L cells at 0.01 ug/ml relative to control; format: functional
[2] = Cytotoxicity against human LXFA 289L cells; format: functional, cell-based
Summary of the method: (§1)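 Monolayer cell survival and proliferation assay run across a panel of 36 human tumour cell lines; IC50 values determined.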

[3] = Cytotoxicity against human LXFL 529L cells; format: functional, cell-based; summary of the method: as §1
[4] = Cytotoxicity against human LXFA 629L cells; format: functional, cell-based; summary of the method: as §1
[5] = system: OVCAR-3; experiment: Cytotoxicity against human OVCAR3 cells; format: functional, cell-based
Summary of the method: (§2)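 Monolayer cell survival and proliferation assay run across a panel of 36 human tumor cell lines, with IC50 determined from the resulting growth data.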

[6] = Cytotoxicity against human PAXF 1657L cells; format: functional, cell-based; summary of the method: as §2
[7] = system: CWR22R; experiment: Cytotoxicity against human 22Rv1 cells; format: functional, cell-based
Summary of the method: (§3)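 Monolayer cell survival and proliferation assay, run within a panel of 36 human tumor cell lines; IC50 determined per cell line.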

[8] = system: DU-145; experiment: Cytotoxicity against human DU145 cells; format: functional, cell-based; summary of the method: as §3
[9] = system: LNCaP; experiment: Cytotoxicity against human LNCAP cells; format: functional, cell-based; summary of the method: as §1
[10] = Cytotoxicity against human RXF 393NL cells; format: functional, cell-based; summary of the method: as §2
[11] = Cytotoxicity against human RXF 486L cells; format: functional, cell-based; summary of the method: as §2
[12] = Cytotoxicity against human RXF 944L cells; format: functional, cell-based; summary of the method: as §2
[13] = Cytotoxicity against human UXF 1138L cells; format: functional, cell-based; summary of the method: as §2
[14] = system: T-24; experiment: Cytotoxicity against human T24 cells at 0.001 ug/ml relative to control; format: functional
[15] = Cytotoxicity against human CNXF 498NL cells at 0.001 ug/ml relative to control; format: functional
[16] = Cytotoxicity against human GXF251L cells at 0.001 ug/ml relative to control; format: functional
[17] = Cytotoxicity against human LXFA 526L cells at 0.001 ug/ml relative to control; format: functional
[18] = Cytotoxicity against human LXFL 529L cells at 0.001 ug/ml relative to control; format: functional
[19] = system: MCF7; experiment: Cytotoxicity against human MCF7 cells at 0.001 ug/ml relative to control; format: functional
[20] = Cytotoxicity against human MEXF 394NL cells at 0.001 ug/ml relative to control; format: functional
[21] = Cytotoxicity against human MEXF 462NL cells at 0.001 ug/ml relative to control; format: functional
[22] = Cytotoxicity against human MEXF 514L cells at 0.001 ug/ml relative to control; format: functional
[23] = Cytotoxicity against human UXF 1138L cells at 0.001 ug/ml relative to control; format: functional
[24] = system: HCT-116; experiment: Cytotoxicity against human HCT116 cells at 0.01 ug/ml relative to control; format: functional
[25] = Cytotoxicity against human LXFL 1121L cells at 0.01 ug/ml relative to control; format: functional
[26] = system: MCF7; experiment: Cytotoxicity against human MCF7 cells at 0.01 ug/ml relative to control; format: functional
[27] = Cytotoxicity against human OVXF 899L cells at 0.01 ug/ml relative to control; format: functional
[28] = system: T-24; experiment: Cytotoxicity against human T24 cells at 0.1 ug/ml relative to control; format: functional
[29] = system: SF-268; experiment: Cytotoxicity against human SF268 cells at 0.1 ug/ml relative to control; format: functional
[30] = Cytotoxicity against human GXF251L cells at 0.1 ug/ml relative to control; format: functional
[31] = Cytotoxicity against human HNXF 536L cells at 0.1 ug/ml relative to control; format: functional
[32] = Cytotoxicity against human LXFL 1121L cells at 0.1 ug/ml relative to control; format: functional
[33] = system: NCI-H460; experiment: Cytotoxicity against human H460 cells at 0.1 ug/ml relative to control; format: functional
[34] = Cytotoxicity against human MEXF 276L cells at 0.1 ug/ml relative to control; format: functional, MEXF276L
[35] = system: LNCaP; experiment: Cytotoxicity against human LNCAP cells at 0.1 ug/ml relative to control; format: functional
[36] = Cytotoxicity against human RXF 393NL cells at 0.1 ug/ml relative to control; format: functional
[37] = Cytotoxicity against human BXF 1218L cells at 1 ug/ml relative to control; format: functional
[38] = system: T-24; experiment: Cytotoxicity against human T24 cells at 1 ug/ml relative to control; format: functional
[39] = system: HT-29; experiment: Cytotoxicity against human HT-29 cells at 1 ug/ml relative to control; format: functional
[40] = system: MCF7; experiment: Cytotoxicity against human MCF7 cells at 1 ug/ml relative to control; format: functional
[41] = Cytotoxicity against human MEXF 276L cells at 1 ug/ml relative to control; format: functional, MEXF276L
[42] = Cytotoxicity against human MEXF 394NL cells at 1 ug/ml relative to control; format: functional
[43] = system: DU-145; experiment: Cytotoxicity against human DU145 cells at 1 ug/ml relative to control; format: functional
[44] = system: LNCaP; experiment: Cytotoxicity against human LNCAP cells at 1 ug/ml relative to control; format: functional
[45] = Cytotoxicity against human PXF 1752L cells at 1 ug/ml relative to control; format: functional
[46] = Cytotoxicity against human GXF251L cells at 10 ug/ml relative to control; format: functional
[47] = Cytotoxicity against human LXFA 629L cells at 10 ug/ml relative to control; format: functional
[48] = Cytotoxicity against human MEXF 276L cells at 10 ug/ml relative to control; format: functional, MEXF276L
[49] = Cytotoxicity against human MEXF 514L cells at 10 ug/ml relative to control; format: functional
[50] = Cytotoxicity against human MEXF 520L cells at 10 ug/ml relative to control; format: functional
[51] = system: OVCAR-3; experiment: Cytotoxicity against human OVCAR3 cells at 10 ug/ml relative to control; format: functional
[52] = system: CWR22R; experiment: Cytotoxicity against human 22Rv1 cells at 10 ug/ml relative to control; format: functional
[53] = system: DU-145; experiment: Cytotoxicity against human DU145 cells at 10 ug/ml relative to control; format: functional
[54] = Cytotoxicity against human RXF 393NL cells at 10 ug/ml relative to control; format: functional
[55] = Cytotoxicity against human RXF 944L cells at 10 ug/ml relative to control; format: functional

Work on `C=C1[C@@H](O)[C@H]2O[C@@]2(C[C@H]2C(C)=CC[C@H]3C(C)(C)CCC[C@]23C)[C@@H](O)[C@H]1O` [EPOXYPHOLAMIN D] yielded an Activity [1] of 94%, an IC50 [2] of 18.5 µM and an IC70 [2] of 13.9 µg/mL (≈ 38.3 µM). For the same compound, the IC90 [2] was 28.9 µg/mL (≈ 79.6 µM), the IC50 [3] was 8.58 µM and the IC70 [3] was 5.95 µg/mL (≈ 16.4 µM). The IC90 [3] was 11.4 µg/mL (≈ 31.4 µM), the IC50 [4] was 3.2 µM and the IC70 [4] was 3.08 µg/mL (≈ 8.51 µM). For the same compound, the IC90 [4] was 8.22 µg/mL (≈ 22.7 µM), the IC50 [5] was 1960 nM and the IC70 [5] was 2.71 µg/mL (≈ 7.48 µM). The IC90 [5] was 12.6 µg/mL (≈ 34.7 µM), the IC50 [6] was 6.32 µM and the IC70 [6] was 4.7 µg/mL (≈ 13 µM). For the same compound, the IC90 [6] was 9.65 µg/mL (≈ 26.6 µM), the IC50 [7] was 2480 nM and the IC70 [7] was 3.06 µg/mL (≈ 8.45 µM). It also gave an IC90 [7] of 10.6 µg/mL (≈ 29.4 µM), an IC50 [8] of 8.99 µM and an IC70 [8] of 5.88 µg/mL (≈ 16.2 µM). For the same compound, the IC90 [8] was 10.6 µg/mL (≈ 29.3 µM), the IC50 [9] was 17 µM and the IC70 [9] was 9.38 µg/mL (≈ 25.9 µM). It also gave an IC90 [9] of 14.3 µg/mL (≈ 39.5 µM), an IC50 [10] of 11.8 µM and an IC70 [10] of 6.53 µg/mL (≈ 18 µM). For the same compound, the IC90 [10] was 10 µg/mL (≈ 27.6 µM), the IC50 [11] was 7.67 µM and the IC70 [11] was 5.27 µg/mL (≈ 14.5 µM). For the same compound, the IC90 [11] was 10 µg/mL (≈ 27.6 µM), the IC50 [12] was 10.8 µM and the IC70 [12] was 6.58 µg/mL (≈ 18.1 µM). For the same compound, the IC90 [12] was 11.1 µg/mL (≈ 30.6 µM), the IC50 [13] was 6.15 µM and the IC70 [13] was 4.64 µg/mL (≈ 12.8 µM). It also gave an IC90 [13] of 9.64 µg/mL (≈ 26.6 µM), an Activity [14] of 100% and an Activity [15] of 102%. It also gave an Activity [16] of 105%, an Activity [17] of 109% and an Activity [18] of 99%. The Activity [19] was 91%, the Activity [20] was 97% and the Activity [21] was 133%. For the same compound, the Activity [22] was 119%, the Activity [23] was 96% and the Activity [24] was 97%. The Activity [25] was 135%, the Activity [26] was 102% and the Activity [27] was 104%. It also gave an Activity [28] of 104%, an Activity [29] of 82% and an Activity [30] of 112%. It also gave an Activity [31] of 98%, an Activity [32] of 146% and an Activity [33] of 91%. It also gave an Activity [34] of 98%, an Activity [35] of 103% and an Activity [36] of 134%. The Activity [37] was 29%, the Activity [38] was 126% and the Activity [39] was 121%. For the same compound, the Activity [40] was 68%, the Activity [41] was 59% and the Activity [42] was 78%. For the same compound, the Activity [43] was 90%, the Activity [44] was 136% and the Activity [45] was 46%. It also gave an Activity [46] of 16%, an Activity [47] of 6% and an Activity [48] of 20%. The Activity [49] was 11%, the Activity [50] was 5% and the Activity [51] was 13%. The Activity [52] was 11%, the Activity [53] was 12% and the Activity [54] was 10%. For the same compound, the Activity [55] was 14%.
